Assay outcomes deposited in PubChem BioAssay by several laboratories.
Shown are actives, neighbours in structure and some others; about 5.5% of the full set was active somewhere.
WT yeast gro inh – growth inhibition of WT yeast, mitochondrial fusion screen; inhibition, % at 10 µM; mitochondrial fusion phenotypic screen, WT strain; 2.1% of 190,000 active; in the data active means inhibition above about 58%; tested in S. cerevisiae
RAM network inh – blocks the yeast RAM network; S. cerevisiae dse1pr::URA3 reporter, 5-FOA growth OD615, 2 d; analog-sensitive cbk1-as2 kinase mutant strain; inhibition, % at 50 µM; 1.8% of 190,000 active;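 active means inhibition above a set limit, 3 SD over mean compound inhibition, cut at about 8.4% in these data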;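 further: 0% = DMSO-only wells with no growth and 100% = 10 µM 1-NA-PP1 full growth; inhibition rescues growth on 5-FOA so higher OD means more RAM inhibition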
Yeast lifespan up – extends the lifespan of yeast; S. cerevisiae growth with nicotinamide, OD615; deaD strain in restrictive glucose medium; inhibition of the nicotinamide effect, % at 10 µM; 0.68% of 130,000 active; AID 775;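 active means inhibition above a set limit, placed 3 SD over the median of all compounds, cut at about 26% in these data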;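 further: 0% = nicotinamide-treated wells and 100% = cells grown without nicotinamide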
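Material: Modified budding yeast, DeaD strain | Medium: Restrictive glucose medium | Probe or stimulus: 1.5 mM nicotinamide | Dosing: Single dose 10 µM compound, 0.25% DMSO | Times: 48 h at 30 °C | Technique: OD615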
Yeast growth inh – reduces growth of yeast BB579 in restrictive medium | S. cerevisiae BB579 growth, OD615, 48 h | inhibition, % at 10 µM | 0.51% of 140,000 active;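 active means inhibition above a set limit, 3 SD over the mean compound inhibition, cut at about 44% in these data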
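controls = amphotericin B 10 µg/mL, positive | assay system = DeaD yeast strain BB579 | schedule = 48 h compound exposure at 30 °C after 4 h preincubation | detection = OD615 turbidity measurement | medium = restrictive CSMM-D medium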
Cl transport mod – KCC2 (human) Cl- transport modulation; Q9H2X9; KCC2 cells, thallium flux FluoZin-2 fluorescence; B-score of Tl+ flux slope (higher = more flux/activation; lower = inhibition) at 10 µM; 2.2% of 190,000 active;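 active means thallium flux slope and its plate-corrected score both differing from the plate sample mean at a set confidence after two filtering rounds, in either direction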;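 further: slope of fluorescence scaled to starting intensity during 10 to 20 s after thallium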
KCC2 secondary – KCC2 (human) modulation, secondary assay | shares compounds with Cl transport mod | HEK293-KCC2, thallium flux, FluoZin2 fluorescence; hits give high values | normalised thallium flux (F/F0 slope) at 10 µM | 15% of 3,700 active | AID 1713;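 active means thallium flux slope above the same plate's solvent-only control mean plus 3 SD; inconclusive means the two replicate wells disagree; inactive means no significant difference from solvent-only control wells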
KCC2 bumet counter – bumetanide-insensitive thallium flux in KCC2 cells with ouabain, counter-screen; normalized thallium flux at 10 µM; shares compounds with Cl transport mod; HEK293-KCC2 + bumetanide/ouabain, thallium flux FluoZin2; hits give high values; 49% of 3,700 active;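 active means thallium entry rate above the same plate's blocked-transporter control wells by more than 3 SD; inconclusive means the two repeat wells disagree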;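 further: raw slope of fluorescence over initial fluorescence between 10 and 20 s after thallium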
KCC2 secondary2 – confirmation of human KCC2 transport modulators; AID 1715; HEK293-KCC2, thallium flux FluoZin2 fluorescence; actives lie on both sides; F/F0 rise rate, 10–20 s post-thallium; shares compounds with Cl transport mod; 23% of 3,700 active; normalized thallium flux at 10 µM;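 active means thallium flux slope more than 3 SD above or below the plate's solvent-only control mean, mostly below; inconclusive means the two repeat wells disagreed; inactive means no significant shift from solvent-only controls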;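 further: raw slope with 0.1% DMSO as baseline and bumetanide as block control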
HEK293 Tl flux – counter-screen for KCC2 modulators: effect in parental HEK293 cells | shares compounds with Cl transport mod | 46% of 3,700 active | thallium flux FluoZin2, ouabain; baseline-ratio fluorescence slope, 10–20 s after thallium | thallium flux rate (normalised fluorescence) at 10 µM;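 active means thallium flux rate significantly above the same plate's solvent-only control wells, beyond their mean plus 3 SD; inconclusive means the two replicate wells gave conflicting results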
KCC2 retest ouab – modulates human KCC2 on retest with ouabain. shares compounds with Cl transport mod. HEK293-KCC2, thallium flux FluoZin2 fluorescence; bidirectional: low = inhibitor, high = activator. raw Tl+ flux slope (below DMSO = inhibition, above = activation) at 10 µM. 48% of 3,700 active;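 active means thallium flux slope beyond 3 SD from same-plate DMSO control mean in most replicates, usually higher, sometimes lower; inconclusive means repeat tests gave conflicting results; inactive means no significant difference from controls in most replicates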;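 further: slope of initial-normalized fluorescence between seconds 10 and 20 after thallium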
HEK293 Tl flux2 – parental HEK flux effect, counter-screen 2; shares compounds with Cl transport mod; HEK293 parental, thallium flux FluoZin-2 fluorescence slope; thallium flux slope at 10 µM; 33% of 3,700 active; AID 1718;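 active means thallium flux slope above the same plate's solvent-control mean plus 3 SD in both duplicate wells; inconclusive means duplicate wells that disagreed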;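 further: run without ouabain in cells lacking the KCC2 cotransporter; slope of fluorescence scaled to its starting value between 10 and 20 s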
Numbers without * were called inactive; ? = inconclusive; . = not tested or not shown.

SMILES	WT yeast gro inh	RAM network inh	Yeast lifespan up	Yeast growth inh	Cl transport mod	KCC2 secondary	KCC2 bumet counter	KCC2 secondary2	HEK293 Tl flux	KCC2 retest ouab	HEK293 Tl flux2
Cc1ccc(S(=O)(=O)N2CCCC2C(=O)Nc2nc3c(s2)CCCC3)cc1 (stereo not drawn)	5.5	-0.6	-4.6	-0.3	-3.17*	0.00781	0.00533	0.0347	0.00677	0.0161*	0.0108
Cc1ccc(NC(=S)N2CCCCC2)cc1C	.	.	.	.	-0.271	.	.	.	.	.	.
CC(C)Nc1oc(Cc2cccc3ccccc23)nc1C#N	4.7	4.9	22.4	-80.4	-4.51*	0.00677	0.00551	?	?	0.0137*	0.0115
CCOc1ccccc1NC(=S)NCc1ccco1	3.1	1.6	-8.1	-12.1	-0.153	.	.	.	.	.	.
Cc1ccc(-c2csc(NC(=O)C3CC(=O)N(Cc4ccco4)C3)n2)cc1 (stereo not drawn)	15.6	2.6	.	.	-4.34	.	.	.	.	.	.
CCC(C(=O)Nc1nc(C)c(C(=O)OC)s1)c1ccccc1 (stereo not drawn)	12.7	0.4	.	.	0.615	.	.	.	.	.	.
CCOC(=O)Cn1nnnc1C(C(C)C)N(Cc1cccs1)Cc1cc2cc(C)ccc2[nH]c1=O (stereo not drawn)	19.2	2.7	-0.5	-36.5	.	0.00623	0.00452	0.0283	0.00752	0.0186	0.0108
c1ccc(OCc2nn3c(Cn4nnc5ccccc54)nnc3s2)cc1	5.4	1.7	3.1	-47.2	-2.56*	0.00722	0.00418	0.0266	0.00746	0.0152*	0.00993
N#C/C(=C\c1ccc(F)cc1F)S(=O)(=O)c1ccccn1	.	.	.	.	0.12	.	.	.	.	.	.
CCN(CC)c1c([N+](=O)[O-])ncn1C	-1.2	0.9	-3.9	-38.1	.	0.0107	0.00624	0.0338	?	0.0193	?
COC(=O)c1cccc(NC(=S)NCc2ccc(Cl)cc2)c1	14.9	2.5	-1.3	-42.0	.	.	.	.	.	.	.
O=C(/C=C/c1ccco1)NC(=S)Nc1ccccc1N1CCCC1	43.5	0.8	.	.	3.2*	0.0116	0.0279*	0.032	0.0113*	0.023	0.0103
Cc1noc(C)c1C(=O)NCCCN1CCCC1=O	-8.2	0.3	-12.8	-12.0	-1.72	.	.	.	.	.	.
Cc1ccc(CON=C2CCN(c3ncc(C(F)(F)F)cc3Cl)CC2)cc1	40.6	1.1	-5.7	-32.9	0.124	.	.	.	.	.	.
Cc1ccc(C2(c3noc(CN(C)Cc4cccnc4)n3)CCCC2)cc1	38.8	0.6	.	.	.	.	.	.	.	.	.
CN(CC(=O)N1CC=C(c2ccccc2)CC1)S(=O)(=O)c1ccc2c(c1)c(=O)n(C)c(=O)n2C	0.0	1.1	-18.2	-7.0	-3.87*	0.011	?	0.0338	0.00813	0.0225	0.0111
O=C(CCc1ccccc1)NC(=S)Nc1cccc(Br)c1	58.8*	-0.1	-8.6	-45.8	4.84*	0.0082	0.0113*	0.0285	0.00862*	?	0.00959
O=C(c1c(F)cccc1F)N1CCN=C1SCc1ccccc1	.	.	.	.	-0.207	.	.	.	.	.	.
CC(NC(=O)CCCN1C(=O)c2ccccc2C1=O)c1ccc2c(c1)CCCC2 (stereo not drawn)	8.2	2.3	5.2	-21.0	-2.2	.	.	.	.	.	.
COc1ccc(NC(=O)CSc2nnc(Cc3ccccc3)o2)c(OC)c1	-3.5	1.8	-7.5	-27.2	-3.95*	0.00714	0.00516	0.0286	?	0.0143*	0.00981
CC(=O)Nc1cccc(NC(=O)CSc2ccc(C(F)(F)F)cc2[N+](=O)[O-])c1	-2.3	1.3	-15.4	-20.2	0.347	.	.	.	.	.	.
COc1ccc(CCNc2cc(-c3ccccc3)nc3ncnn23)cc1	-13.5	2.8	-18.9	0.7	4.74*	0.00712	0.00426	0.0273	0.0068	0.0169	?
CC(=O)NCCOC(=O)Nc1cccnc1	3.0	0.7	13.9	-23.9	7.18*	0.00592	0.00501	?	?	0.0185	0.0103
Clc1ccc(-c2nnc3sc(Cc4cccs4)nn23)c(Cl)c1	57.9	3.4	-10.5	3.1	.	0.0086	0.00729	0.034	0.00681	0.0175*	0.0114*
CC(=O)NC(=S)Nc1ccc(NC(=O)COc2ccc(Cl)cc2Cl)cc1	6.2	1.7	-14.2	-17.8	-0.315	.	.	.	.	.	.
Cn1nnc(NCc2cc(Br)ccc2OCc2cccs2)n1	-11.8	4.3	-17.0	-35.3	.	0.00706	0.00516	0.0261*	0.00756	?	0.0105
c1coc(CNc2c3c(nc4ccccc24)CCC3)c1	4.1	-0.2	1.9	-43.5	7.31*	0.00517	0.00392	0.0279	0.00651*	0.0162*	0.00993
COc1ccccc1CNC(=O)C(CC(C)C)NS(=O)(=O)c1ccc2c(c1)oc(=O)n2C (stereo not drawn)	-2.9	3.9	-1.1	-1.2	.	.	.	.	.	.	.
